In brackets after ≈: the same amount, converted by molar mass. Activity calls are given as the source filed them. The calls are words filed in the database; no cut-off is given here.
What was measured:
Cryptococcus neoformans [1] = test: Concentration required to inhibit growth of MY 1051 strain of Cryptococcus neoformans; format: functional
Summary of the method: (§1)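 Broth microdilution against a panel of clinically relevant fungal strains. Read-out was the minimum fungicidal concentration in μg/mL.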

HepG2 [2] = test: Concentration required to inhibit cholesterol synthesis in Hep G2 cells relative to control (IC50 of L-694,599); format: functional, Homo sapiens
Summary of the method: (§2)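 Hep G2 cells held 2 days in lipoprotein-depleted FBS to stimulate sterol synthesis, then given inhibitor in serum-free medium for 2 h. 15 μCi [5-3H]mevalonate (0.2 mCi/mmol) added for 1 h. Cells washed and saponified, and radioactivity counted by scintillation.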

Candida albicans [3] = test: Concentration required to inhibit growth of MY 1750 strain of Candida albicans; format: functional; summary of the method: as §1
Candida albicans [4] = test: Concentration required to inhibit growth of MY 1055 strain of Candida albicans; format: functional; summary of the method: as §1
Candida tropicalis = test: Concentration required to inhibit growth of MY 1012 strain of Candida tropicalis; format: functional; summary of the method: as §1
Candida parapsilosis = test: Concentration required to inhibit growth of MY 1010 strain of Candida parapsilosis; format: functional; details: Lodderomyces parapsilosis; summary of the method: as §1
Cryptococcus neoformans [5] = test: Concentration required to inhibit growth of MY 2061 strain of Cryptococcus neoformans; format: functional; summary of the method: as §1
Mus musculus [6] = test: Tested for its ability to inhibit the incorporation of [5-3H]-mevalonolactone into cholesterol by in vivo mouse assay by peroral administration at a dose of 40 mg/kg; format: functional; details: route oral
Summary of the method: (§3)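 Female Swiss Webster mice (~25 g), six per group, dosed po by gavage with inhibitor suspended in 5% emulphor. 30 min later, 0.5 μCi/mouse [5-3H]mevalonolactone in saline given sc. Livers removed 30 min after that and saponified in KOH/EtOH overnight at 55 °C, then petroleum-ether extracted. Nonsaponifiable dpm counted. Compounds first tested at a single dose (typically 12 or 24 mg/kg).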

[7] = tested on: squalene synthase (Saccharomyces cerevisiae); test: compound required to inhibit 50% activity of yeast squalene synthase enzyme relative to control (L-694,599).
[8] = target: T1, Squalene synthase (Rattus norvegicus) (UniProt Q02769); test: concentration required to inhibit rat liver squalene synthase enzyme relative to control (L-694,599)
T1 sequence (whole entry): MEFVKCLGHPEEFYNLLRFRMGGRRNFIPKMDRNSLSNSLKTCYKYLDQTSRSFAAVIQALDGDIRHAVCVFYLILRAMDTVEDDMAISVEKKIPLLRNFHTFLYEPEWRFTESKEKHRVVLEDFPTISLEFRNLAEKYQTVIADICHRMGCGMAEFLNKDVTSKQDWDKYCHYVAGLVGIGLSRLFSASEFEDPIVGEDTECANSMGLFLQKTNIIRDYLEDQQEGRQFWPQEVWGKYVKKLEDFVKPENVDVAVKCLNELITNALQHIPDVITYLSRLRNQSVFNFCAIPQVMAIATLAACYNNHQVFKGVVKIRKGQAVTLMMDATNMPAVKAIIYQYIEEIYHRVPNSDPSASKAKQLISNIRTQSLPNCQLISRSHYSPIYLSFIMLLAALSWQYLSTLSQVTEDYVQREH
Summary of the method: (§4)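 Enzyme from rat liver. […] Inhibitors added in DMSO (0.3% final) as 3-fold serial dilutions, usually up to 30 ng/mL (about 40 nM). IC50 read from % inhibition vs log concentration.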

HepG2 [9] = test: Concentration required to inhibit cholesterol synthesis in Hep G2 cells; format: functional, cell-based; details: Homo sapiens; summary of the method: as §2
Aspergillus fumigatus = test: Concentration required to inhibit growth of MF 4839 strain of Aspergillus fumigatus; format: functional; summary of the method: as §1
Squalene synthase [10] = target: T2, Squalene synthase (Rattus norvegicus, UniProt Q02769); test: Tested for inhibition against squalene synthase enzyme in rat liver
T2 sequence (Q02769 whole entry): T1 sequence (whole entry)

Squalene synthase [11] = target: T2, Squalene synthase; test: Concentration required for inhibition of rat liver squalene synthase enzyme at 161 nM; Not active
Mus musculus [12] = test: Tested for its ability to inhibit the incorporation of [5-3H]-mevalonolactone into cholesterol by in vivo mouse assay by peroral administration at dose 100 mg/kg; format: functional; details: route oral; summary of the method: as §3
Trichophyton benhamiae = test: Concentration required to inhibit growth of MF 4864 strain of Trichophyton mentagrophytes; format: functional, Arthroderma benhamiae; summary of the method: as §1
Mus musculus [13] = test: Tested for its ability to inhibit the incorporation of [5-3H]-mevalonolactone into cholesterol by in vivo mouse assay by peroral administration not active at dose 40 mg/kg; NA = Not active; format: functional, organism-based; set-up: dose 40 mg/kg; summary of the method: as §3
Squalene synthase [14] = target: T2, Squalene synthase; test: Concentration required for inhibition of rat liver squalene synthase enzyme at 161 nM; NA = not active
HepG2 [15] = test: Concentration of compound required to inhibit cholesterol synthesis in Hep G2 cells relative to control (IC50 of L-694,599); format: functional, Homo sapiens; summary of the method: as §2
[16] = target: T1, Squalene synthase (Rattus norvegicus); test: Concentration required to inhibit rat liver squalene synthase enzyme relative to control (L-694,599); summary of the method: as §4
Mus musculus [17] = test: Tested for its ability to inhibit the incorporation of [5-3H]-mevalonolactone into cholesterol by in vivo mouse assay by peroral administration at a dose of 12 mg/kg; format: functional; details: route oral; summary of the method: as §3
[18] = target: T3, Squalene synthase (Mus musculus) (UniProt P53798); test: Tested for the effective dose required for the incorporation of [5-3H]-mevalonolactone into cholesterol by in vivo mouse assay by peroral administration; format: functional, organism-based; summary of the method: as §3
T3 sequence (whole entry): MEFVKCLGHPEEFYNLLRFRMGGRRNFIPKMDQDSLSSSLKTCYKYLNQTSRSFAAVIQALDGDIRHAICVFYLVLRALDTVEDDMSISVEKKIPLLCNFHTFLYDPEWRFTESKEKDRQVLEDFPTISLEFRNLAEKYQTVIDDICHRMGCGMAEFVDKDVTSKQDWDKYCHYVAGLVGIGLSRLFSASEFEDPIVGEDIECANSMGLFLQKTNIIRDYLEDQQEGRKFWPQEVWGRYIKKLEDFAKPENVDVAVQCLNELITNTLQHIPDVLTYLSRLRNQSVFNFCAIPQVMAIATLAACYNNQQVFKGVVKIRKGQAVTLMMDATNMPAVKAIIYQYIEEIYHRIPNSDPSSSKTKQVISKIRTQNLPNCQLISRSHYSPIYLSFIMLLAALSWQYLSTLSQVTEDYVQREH

C=C(CCC12OC(C(=O)O)C(O)(C(=O)O)C(C(=O)O)(O1)[C@H](OC(=O)OCCCCCCCCCCCOc1ccccc1)[C@H]2O)[C@@H](OC(C)=O)[C@H](C)Cc1ccccc1 (some centres undefined)
MFC (Cryptococcus neoformans [1]): 8 µg/mL (≈ 9.65 µM) | Relative activity (HepG2 [2]): 3.46 | MFC (Candida albicans [3]): 0.5 µg/mL (≈ 0.603 µM) | MFC (Candida albicans [4]): > 128 µg/mL | MFC (Candida tropicalis): 0.5 µg/mL (≈ 0.603 µM) | MFC (Candida parapsilosis): 4 µg/mL (≈ 4.83 µM) | MFC (Cryptococcus neoformans [5]): 16 µg/mL (≈ 19.3 µM) | inhibition in vivo at 40 mg/kg (Mus musculus [6]): 12% | Relative activity [7]: 6.07 | Relative activity [8]: 3 | IC50 (HepG2 [9]): 2400 nM | MFC (Aspergillus fumigatus): 0.15 µg/mL (≈ 0.181 µM) | IC50 (Squalene synthase [10]): 0.04 nM

C=C(CCC12OC(C(=O)O)C(OCCC)(C(=O)O)C(C(=O)O)(O1)[C@H](OCCC)[C@H]2O)[C@@H](OC(C)=O)[C@H](C)Cc1ccccc1 (some centres undefined)
IC50 (Squalene synthase [11]): Not Active

C=C(CCC12OC(C(=O)O)C(O)(C(=O)O)C(C(=O)O)(O1)[C@H](OC(=O)/C=C/[C@@H](C)C[C@@H](C)CC)[C@H]2O)[C@@H](OC(C)=O)[C@H](C)Cc1ccccc1 (some centres undefined) [ZARAGOZIC ACID A]
MFC (Cryptococcus neoformans [1]): 1 µg/mL (≈ 1.45 µM) | MFC (Candida albicans [3]): 8 µg/mL (≈ 11.6 µM) | MFC (Candida albicans [4]): 16 µg/mL (≈ 23.2 µM) | MFC (Candida tropicalis): 2 µg/mL (≈ 2.9 µM) | MFC (Candida parapsilosis): 8 µg/mL (≈ 11.6 µM) | MFC (Cryptococcus neoformans [5]): 1 µg/mL (≈ 1.45 µM) | inhibition in vivo at 100 mg/kg (Mus musculus [12]): 50% | IC50 (HepG2 [9]): 6000 nM | MFC (Aspergillus fumigatus): 32 µg/mL (≈ 46.3 µM) | MFC (Trichophyton benhamiae): 4 µg/mL (≈ 5.79 µM) | inhibition (Mus musculus [13]): inactive

C=C(CCC12OC(C(=O)O)C(OCCCCCCCCCCCOc3ccccc3)(C(=O)O)C(C(=O)O)(O1)[C@H](OCCCCCCCCCCCOc1ccccc1)[C@H]2O)[C@@H](OC(C)=O)[C@H](C)Cc1ccccc1 (some centres undefined)
IC50 (Squalene synthase [14]): Not Active

C=C(CCC12OC(C(=O)O)C(O)(C(=O)O)C(C(=O)O)(O1)[C@H](OCCCCCCCCCCCOc1ccccc1)[C@H]2O)[C@@H](OC(C)=O)[C@H](C)Cc1ccccc1 (some centres undefined)
Relative activity (HepG2 [15]): 6.38 | Relative activity [16]: 2 | IC50 (HepG2 [9]): 1300 nM | IC50 (Squalene synthase [10]): 0.06 nM

C=C(CCC12OC(C(=O)O)C(O)(C(=O)O)C(C(=O)O)(O1)[C@H](OC(=O)C(C)(C)C)[C@H]2O)[C@@H](OC(C)=O)[C@H](C)Cc1ccccc1 (some centres undefined)
inhibition in vivo at 12 mg/kg (Mus musculus [17]): -2% | ED50 [18]: > 12 mg/kg | IC50 (Squalene synthase [11]): Not Active

C=C(CCC12OC(C(=O)O)C(O)(C(=O)O)C(C(=O)O)(O1)[C@H](OC(=O)CCC(=O)O)[C@H]2O)[C@@H](OC(C)=O)[C@H](C)Cc1ccccc1 (some centres undefined)
inhibition in vivo at 12 mg/kg (Mus musculus [17]): -20% | ED50 [18]: > 12 mg/kg | IC50 (Squalene synthase [11]): Not Active

C=C(CCC12OC(C(=O)O)C(O)(C(=O)O)C(C(=O)O)(O1)[C@H](OC(=O)CCCN)[C@H]2O)[C@@H](OC(C)=O)[C@H](C)Cc1ccccc1 (some centres undefined)
inhibition in vivo at 12 mg/kg (Mus musculus [17]): 0% | ED50 [18]: > 12 mg/kg | IC50 (Squalene synthase [11]): Not Active

— ChEMBL document CHEMBL1127414 (J Med Chem, 1994)
